Assay outcomes deposited in PubChem by several laboratories.
Hits are enriched below; roughly 3.3% of the tested compounds scored in any of these assays.
PfM18AAP inh = PfM18AAP inhibitors, malaria aminopeptidase, primary screen, biochemical, QFRET, recombinant enzyme | M18 aspartyl aminopeptidase (Plasmodium falciparum 3D7) | H-Glu-NHMec fluorogenic cleavage | inhibition, % at 7.35 µM | 1.2% of 290,000 active;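 active = inhibition above the campaign mean inhibition over all tested compounds plus 3 SD, cut at about 28% in these data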;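 also: 0% = plate median of test compound wells and 100% = 2 mM ZnCl2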
sPLA2-III inh = human group III sPLA2 inhibitors, primary screen, biochemical, QFRET, BODIPY PC-A2 liposome substrate. inhibition, % at 12.2 µM. 0.56% of 370,000 active. QFRET BODIPY PC-A2 liposome hydrolysis, fluorescence;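 active = inhibition above mean plus 3 SD of compounds lying within the high and low control bounds, cut at about 19% in these data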;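 also: 0% = median of test compound wells and 100% = no enzyme DMSO wells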
Target sequence (Q9NZ20 whole entry, looked up): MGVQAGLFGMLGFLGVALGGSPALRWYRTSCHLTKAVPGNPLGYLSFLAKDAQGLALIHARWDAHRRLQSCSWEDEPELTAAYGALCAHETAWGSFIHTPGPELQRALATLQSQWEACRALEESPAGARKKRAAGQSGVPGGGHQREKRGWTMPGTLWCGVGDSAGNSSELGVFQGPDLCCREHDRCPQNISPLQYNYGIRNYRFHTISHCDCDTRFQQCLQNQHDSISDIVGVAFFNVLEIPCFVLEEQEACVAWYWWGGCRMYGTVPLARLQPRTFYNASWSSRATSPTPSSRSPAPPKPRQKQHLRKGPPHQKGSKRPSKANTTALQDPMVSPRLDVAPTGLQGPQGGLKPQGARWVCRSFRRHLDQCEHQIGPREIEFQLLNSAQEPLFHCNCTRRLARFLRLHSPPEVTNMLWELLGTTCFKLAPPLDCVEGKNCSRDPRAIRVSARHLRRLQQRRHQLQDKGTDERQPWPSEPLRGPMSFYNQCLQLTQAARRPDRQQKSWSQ
Hep lipid drop = inhibitors of hepatocyte lipid droplet formation, primary screen, imaging, high-throughput imaging, BODIPY stain. AML12 mouse hepatocytes, oleate lipid droplets. inhibition, % at 6.5 µM. 0.4% of 240,000 active. AID 1656, 2009;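 active = lipid droplet intensity inhibited by at least 50%, with more than 500 cells counted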
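Material: mouse AML12 hepatocyte cell line, fixed after treatment; Timing: compound with oleate, overnight; Technique: high-content imaging of BODIPY-stained droplets and DAPI nuclei; Probe or stimulus: oleate, 100 µM final; Dosing: compound at 6.5 µM only.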
Arrestin-AP2 inh = inhibitors of beta-arrestin/AP2 binding, primary screen, biochemical, GPCR trafficking, flow cytometry | FITC-arrestin peptide / GST-AP2 beads; AP2 beta2 appendage carries R879A mutation | 0.31% of 340,000 active | inhibition, % at 10 µM | AID 504490, 2011 | beta-arrestin 1 C-terminal peptide binding to AP2 beta2-adaptin appendage (human);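 active = inhibition above a set limit, near 3 SD of compounds lacking own fluorescence, cut at about 54% in these data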;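 also: plate controls were DMSO wells for no effect and 5 µM unlabelled arrestin peptide for full effect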
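Assay system: GST-AP2 R879A bound to glutathione beads, E. coli-expressed; Medium: PBS with 0.05% Tween 20 and 0.1% BSA; Also added: fluorescein-tagged arrestin peptide at 50 nM final; Timing: 12 min plus 1 h, RT; Measured by: flow cytometry, FL1 (488/535 nm); Evaluation: percent drop in bead-associated FITC signal.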
CendR NRP1 mod = modulators of CendR peptide binding to NRP-1, primary screen, biochemical, fluorescence polarization, uHTS; inhibition, % at 25 µM; 0.85% of 360,000 active; FAM-RPARPAR peptide binding to NRP-1;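 active = inhibition or corrected inhibition above about 18%, plus a signal ratio from 0.5 to 1.5, limit read from the data, passing the limit was not always enough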
HTR2A ag = mouse Htr2a agonists via beta-arrestin recruitment, primary screen, cell-based, luminescence; 5-hydroxytryptamine receptor 2A (Mus musculus), P35363; CHO-K1 mHTR2A beta-arrestin complementation; percent of 30 µM serotonin response; activation, % at 7.6 µM; 0.66% of 360,000 active;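 active = activation above a run cutoff, the mean activation of all tested compounds plus 3 SD, cut at about 14% in these data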;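 also: 0% = plate median of compound wells and 100% = 30 µM serotonin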
OPRM1 ag = OPRM1 agonists via beta-arrestin recruitment, confirmation, counter-screen for mouse HTR2A agonist project, cell-based, luminescence, single concentration. AID 624380, 2012. 5.3% of 2,300 active. activation, % at 9.3 µM. shares compounds with HTR2A ag. U2OS OPRM1 beta-arrestin PathHunter; DMSO 0%, DAMGO 9.3 µM 100%;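 active = mean activation above the mean of DMSO-only wells plus 3 SD, cut at about 0.5% in these data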
m5-HT2A ag conf = mouse HTR2A agonists, beta-arrestin recruitment, confirmation, cell-based, luminescence, CHO-K1 PathHunter, triplicate. shares compounds with HTR2A ag. DMSO 0%, 30 µM serotonin 100%. 19% of 2,300 active. activation, % at 7.6 µM;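 active = mean activation across triplicates above the hit threshold derived in the original primary screen, cut at about 15% in these data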
The depositor's hits bear a star; nt = no result given.

SMILES | PfM18AAP inh | sPLA2-III inh | Hep lipid drop | Arrestin-AP2 inh | CendR NRP1 mod | HTR2A ag | OPRM1 ag | m5-HT2A ag conf
CC(C)C[C@H]1COc2cc(N3CCOCC3)ccc2S(=O)(=O)N1 | nt | 7.7 | nt | nt | nt | nt | nt | nt
O=c1c(CN2CCN(c3ccccn3)CC2)coc2ccccc12 | -3.8 | 1.9 | 16.0 | 29.9 | -9.3 | 0.0 | nt | nt
CCOC(=O)C1=C(N)Oc2cc(O)ccc2C1c1ccc(C)cc1 (configuration not stated) | 2.6 | -5.4 | 4.1 | 8.6 | 4.9 | 30.9* | 1.1* | -1.0
O=C(CCCc1ccccc1)N1CCN(C2CCCCC2)CC1 | -1.1 | 0.4 | -2.8 | 3.8 | 10.9 | 25.4* | 0.8* | 14.3
Cc1c(C(=O)OCC(=O)NCCc2ccc(S(N)(=O)=O)cc2)oc2ccccc12 | nt | -3.5 | nt | 7.2 | 6.3 | -2.9 | nt | nt
CCOC(=O)[C@@]12CCC3=C1N(CCC3)C(=O)[C@H](CC(=O)NCc1ccc(OC)c(OC)c1)C2 | nt | 13.3 | nt | nt | nt | nt | nt | nt
CC1(Oc2cccnc2Cl)CCN(Cc2ccc(OC(F)(F)F)cc2)C1 (configuration not stated) | nt | 3.3 | nt | nt | 1.3 | 11.4 | nt | nt
CS(=O)(=O)c1ccc(NS(=O)(=O)c2ccc(Cl)c(C(=O)NCc3ccco3)c2)cc1 | nt | -8.4 | nt | 12.6 | 7.4 | 19.2* | -0.4 | -1.1
COc1cccc(/C=N/Nc2ncnc3c2[nH]c2ccc(C)cc23)c1OC | 8.8 | -5.7 | 22.4 | 13.3 | -16.8 | 5.9 | nt | nt
Cc1ccc(S(=O)(=O)N2CCOCC2)cc1NC(=O)CNCc1cccnc1 | 2.9 | -4.2 | -1.6 | -6.4 | 7.2 | 28.0* | -0.7 | 75.1*
C=CCn1c(SCC(=O)N2CC(C)OC(C)C2)nnc1-c1ccncc1 (configuration not stated) | nt | 10.3 | nt | 18.4 | 7.9 | 0.6 | nt | nt
C=CCN=C1NC(c2ccc(C(F)(F)F)cc2)C(C(=O)OC)=C(C)N1C (configuration not stated) | nt | 14.1 | nt | nt | nt | nt | nt | nt
O=C(NCc1ccccc1)OC1CC2CC1[C@H]1CCCCN1C2 (some centres not stated) | nt | -0.7 | nt | nt | nt | nt | nt | nt
Nc1c(Cl)ncnc1N1CCCC1 | -5.8 | 2.4 | 8.6 | 17.2 | -3.0 | 14.6* | -0.4 | -2.8
O=C(NC(=S)Nc1ccccc1N1CCCCC1)c1ccc(F)cc1Cl | 1.4 | -0.8 | 2.8 | 26.8 | -3.8 | 16.8* | -0.5 | -5.2
Cc1ccc(C(=O)NNC(=O)CSc2nnc(C3CC3)n2C)cc1 | -0.1 | 6.3 | 9.6 | 8.6 | -1.8 | 4.2 | nt | nt
O=C(CSc1n[nH]c(=O)n1C1CC1)NCc1ccccc1 | -13.4 | 3.0 | -0.7 | 23.5 | 4.6 | 14.9* | -0.7 | -2.8
O=C(CN(C(=O)c1csnn1)c1ccc2c(c1)OCCO2)NCc1ccccc1 | 1.1 | -3.4 | 7.0 | 4.9 | 2.8 | 15.0* | -0.6 | -4.3
CCCN(C)C1CN(Cc2cn(Cc3ccccc3)nn2)S(=O)(=O)C1 (configuration not stated) | nt | 7.0 | nt | nt | -3.6 | -3.4 | nt | nt
CN(C)c1ccc(N=Nc2ccccc2C(=O)OCC(=O)NCC2CCCCC2)cc1 | -4.5 | 13.5 | 9.1 | -7.6 | -1.9 | -7.8 | nt | nt
C=CCO[C@H]1CN(C(=O)OC)[C@@H]2C[C@H]1Oc1ccccc12 | nt | 3.2 | nt | nt | nt | nt | nt | nt
CC(C)CN(C(=O)COC(=O)CNC(=O)c1ccc(Cl)cc1)C1CCS(=O)(=O)C1 (configuration not stated) | -6.3 | -3.0 | -8.3 | -4.2 | 8.7 | 0.0 | nt | nt
COc1cc(C(=O)Oc2c(OC)cc(C(=S)N3CCOCC3)cc2OC)cc(OC)c1OC | 1.4 | 8.5 | -2.5 | -23.6 | 2.6 | 2.2 | nt | nt
COC(=O)[C@]12C[C@H](CC(=O)N3CCC(c4ccccc4)CC3)C(=O)N(CCc3ccc(OC)c(OC)c3)C1=C[C@H](COCc1ccccc1)O[C@@H]2C | nt | -8.7 | nt | nt | nt | nt | nt | nt
COc1ccc(C(=O)NCC(=O)OCC(=O)c2cc(OC)c(OC)c(OC)c2)cc1OC | 2.9 | 8.2 | -4.4 | 7.4 | 11.2 | 14.6* | -0.7 | 0.2
SMILES | PfM18AAP inh | sPLA2-III inh | Hep lipid drop | Arrestin-AP2 inh | CendR NRP1 mod | HTR2A ag | OPRM1 ag | m5-HT2A ag conf
COC1=CC(C)C2CC3OC(O)CC4C(C)=C(OC)C(=O)C(C2(C)C1=O)C34C (configuration not stated) | nt | 6.0 | nt | nt | -6.4 | -0.6 | nt | nt
O=C1CC(c2cccc(Cl)c2)C(n2cncn2)C(=O)C1C1NCCc2ccccc21 (configuration not stated) | 1.8 | -10.4 | -2.4 | 7.7 | 14.6 | 15.7* | -0.6 | -3.8
CC(=O)Oc1ccc(C(=O)Nn2cnnc2)cc1 | 15.4 | -4.4 | nt | 24.0 | 7.4 | 2.4 | nt | nt
CC1C(=O)N2CCCc3cc(S(=O)(=O)NCc4ccccc4Cl)cc1c32 (configuration not stated) | 0.2 | -47.9 | -5.0 | -0.5 | 6.6 | 2.0 | nt | nt
CS(=O)(=O)c1ccc2nc(NC(=O)c3ccc(Cl)cc3)sc2c1 | 9.8 | -0.2 | nt | 3.5 | -1.8 | 18.1* | -0.5 | 2.9
O=C1[C@H](Oc2ccccc2)[C@@H](c2ccccc2)N1c1ccncc1 | nt | -7.6 | nt | -10.2 | 5.9 | 18.3* | -0.3 | -8.1
Nc1nnc(-c2ccccc2[N+](=O)[O-])o1 | 5.6 | 1.6 | -7.9 | 15.3 | 7.0 | 25.6* | -0.4 | -5.4
O=C(c1ccc(-c2ccc([N+](=O)[O-])cc2)o1)N1CCCCCCC1 | nt | 7.9 | nt | 40.0 | -6.0 | 15.1* | -0.6 | -5.6
Cc1ccccc1C(=O)Nc1ccnc(-c2ccncc2)n1 | 1.4 | 5.6 | -1.0 | 11.1 | 0.9 | 19.5* | 0.0 | 1.3
CC(C)C[C@H]1CN=C(N(C)C)N1CCCCc1ccccc1 | nt | -18.0 | nt | 7.2 | 11.2 | 19.7* | -0.5 | -3.4
COc1cccc(N2CCN(S(=O)(=O)c3ccc4nc(-c5ccccc5)[nH]c4c3)CC2)c1 | 4.1 | -23.0 | 2.7 | 30.6 | -0.1 | 16.0* | -0.3 | -1.5
CCCCN1C(=O)C(CC(=O)NCCCN(C)C)CC(C(=O)N2CCOCC2)=C1C (configuration not stated) | nt | -1.5 | nt | nt | -21.2 | 0.7 | nt | nt
CC(NC(=O)c1ccc2ccccc2n1)c1ccc(S(N)(=O)=O)cc1 (configuration not stated) | -13.3 | -11.3 | 0.0 | -10.7 | -1.9 | 16.6* | -0.1 | 0.9
